{"data": "Experimental data from different studies", "target": "Serine/threonine-protein kinase tousled-like 2 (TLK2, Homo sapiens, UniProt Q86UE8)"}
{"SMILES": "CC1=C(C#N)[C@@H](c2ccc3[nH]nc(C)c3c2)C(C#N)=C(c2ccc(Cl)cc2)N1", "read-out": "cell-free assay", "method": "competition with immobilised ligand", "tested at": "1 µM", "remaining binding [%]": 100}
{"SMILES": "O=C(c1ccc(Nc2ncc(Cl)c(-c3ccc(Cl)s3)n2)cc1)N1CCC(N2CCCC2)CC1", "read-out": "binding", "method": "competition with immobilised ligand", "tested at": "1 µM", "remaining binding [%]": 29}
{"SMILES": "CNC(=O)[C@@H]1CC[C@@H](n2c(-c3ccc4cnccc4c3)nc3ccc(C(=O)NCc4cccc(C(N)=O)c4)cc32)C1", "read-out": "binding", "method": "competition with immobilised ligand", "tested at": "1 µM", "remaining binding [%]": 100}
{"SMILES": "CN(C)c1nccc(-c2cnn3ncccc23)n1", "read-out": "binding", "tested at": "1 µM", "remaining binding [%]": 100}
{"SMILES": "CCN1CCN(Cc2ccc(C(=O)Nc3ccc(C)c(Oc4ccc5c(c4)CC(=O)N5)c3)cc2C(F)(F)F)CC1", "read-out": "binding", "method": "competition with immobilised ligand", "tested at": "1 µM", "remaining binding [%]": 94}
{"SMILES": "C[C@@H](c1ccc(-n2cnc3c(N)ncnc32)cc1)N1CCc2nn(C)c(Cc3ccccc3)c2C1=O", "read-out": "binding", "method": "competition with immobilised ligand", "tested at": "0.1 µM", "remaining binding [%]": 99}
{"SMILES": "O=C(NCC1CCOCC1)c1n[nH]cc1NC(=O)c1c(F)cccc1F", "read-out": "binding", "method": "competition with immobilised ligand", "tested at": "1 µM", "remaining binding [%]": 100}
{"SMILES": "O=C(c1ccc(Nc2nccc(-c3cc4ccccc4s3)n2)cc1)N1CCC(N2CCCC2)CC1", "read-out": "binding", "method": "competition with immobilised ligand", "tested at": "1 µM", "remaining binding [%]": 15}
{"SMILES": "C[C@@H]1CCN(c2nccc(-c3cnn4ncccc34)n2)C1", "read-out": "binding", "tested at": "1 µM", "remaining binding [%]": 100}
{"SMILES": "C=CC(=O)N1CCC(C(=O)NCC(=O)N2CCN(c3nc(-c4cnc(N)nc4C(F)F)nc(N4CCOCC4)n3)CC2)CC1", "read-out": "binding", "method": "competition with immobilised ligand", "tested at": "1 µM", "remaining binding [%]": 100}
{"SMILES": "O=C(NCCCN1CCOCC1)c1ccc(Nc2nccc(-c3cc4ccccc4s3)n2)cc1", "read-out": "binding", "method": "competition with immobilised ligand", "tested at": "1 µM", "remaining binding [%]": 64}
{"SMILES": "Cc1nc(Cc2cccc(C(F)(F)F)c2)sc1-c1ccc(C(N)=O)nc1", "read-out": "cell-free assay", "method": "competition with immobilised ligand", "tested at": "1 µM", "remaining binding [%]": 82}
{"SMILES": "Cc1cnn2ncc(-c3ccnc(N(C)C)n3)c2c1", "read-out": "binding", "tested at": "1 µM", "remaining binding [%]": 100}
{"SMILES": "CNC(=O)Nc1ccc2c(c1)[C@@]1(CC2)OC(=O)N(CC(=O)N(Cc2ccc(F)cc2)[C@@H](C)C(F)(F)F)C1=O", "read-out": "cell-free assay", "method": "competition with immobilised ligand", "tested at": "1 µM", "remaining binding [%]": 100}
{"SMILES": "N[C@H]1CCN(c2nccc(-c3cnn4ncccc34)n2)C1", "read-out": "binding", "tested at": "1 µM", "remaining binding [%]": 100}
{"SMILES": "CO[C@@H](C)c1c(Nc2ccc([C@H](N(C)C(=O)C3CCS(=O)(=O)CC3)C(F)(F)F)cc2)cnc2cc(Cl)nn12", "read-out": "cell-free assay", "method": "competition with immobilised ligand", "tested at": "1 µM", "remaining binding [%]": 92}
{"SMILES": "FC(F)(F)Oc1cccc(-c2cnc3ccc(-c4ccncc4)nn23)c1", "read-out": "binding", "method": "competition with immobilised ligand", "tested at": "5 µM", "remaining binding [%]": 93}
{"SMILES": "c1cnn2ncc(-c3ccnc(N4CCC45COC5)n3)c2c1", "read-out": "binding", "tested at": "1 µM", "remaining binding [%]": 100}
{"SMILES": "O=C(Nc1cccnn1)N1CCC(=Cc2cccc(Oc3ccc(C(F)(F)F)cn3)c2)CC1", "read-out": "cell-free assay", "method": "competition with immobilised ligand", "tested at": "1 µM", "remaining binding [%]": 100}
{"SMILES": "F[C@@H]1CCN(c2nccc(-c3cnn4ncccc34)n2)C1", "read-out": "binding", "tested at": "1 µM", "remaining binding [%]": 100}
{"SMILES": "O=C(N[C@H]1CCCCC/C=C\\C2C[C@@]2(C(=O)O)NC(=O)[C@@H]2C[C@@H](Oc3ccncc3)CN2C1=O)OC1CCCC1 (stereo partly drawn)", "read-out": "cell-free assay", "method": "competition with immobilised ligand", "tested at": "1 µM", "remaining binding [%]": 100}
